Calls of active or inactive are those of the source. The calls are words filed in the database; no cut-off is given here.
Legend:
[1] = Ratio of unbound plasma concentration in Sprague-Dawley rat model of formalin-induced nociception behavior at 10 mg/kg, po to IC50 for rat Nav1.7 by whole cell voltage clamp method
Procedure, shortened: (§1)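 Total phase II formalin-induced flinches were scored. Unbound plasma concentration was determined at each dose and related to the rat NaV1.7 IC50.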

[2] = target: Histamine H2 receptor (Homo sapiens) (UniProt P25021); test: Displacement of [125I]APT from human recombinant histamine H2 receptor expressed in CHO cells at 10 uM by radioligand displacement assay; type: cell-based
Sequence of Histamine H2 receptor (Homo sapiens) (P25021 whole entry): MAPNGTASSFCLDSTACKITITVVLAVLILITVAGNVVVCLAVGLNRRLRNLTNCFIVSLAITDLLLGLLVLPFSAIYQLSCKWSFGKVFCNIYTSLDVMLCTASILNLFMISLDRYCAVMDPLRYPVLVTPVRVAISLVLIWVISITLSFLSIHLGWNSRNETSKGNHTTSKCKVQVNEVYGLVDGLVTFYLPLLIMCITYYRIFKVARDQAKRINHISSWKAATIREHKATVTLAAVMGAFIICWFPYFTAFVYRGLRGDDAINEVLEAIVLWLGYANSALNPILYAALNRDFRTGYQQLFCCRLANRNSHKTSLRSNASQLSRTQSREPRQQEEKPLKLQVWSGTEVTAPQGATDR

[3] = Clearance in rat at 0.5 mg/kg, iv by LC-MS/MS method; type: ADME, organism-based; settings: in vivo
Procedure, shortened: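 Male rats got 0.5 mg/kg IV as a DMSO solution. Unbound clearance was taken as rat clearance divided by the unbound fraction from equilibrium dialysis.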

[4] = system: Plasma; test: Unbound plasma concentration in C57BL/6 mouse model of formalin-induced nociception behavior at 100 mg/kg, po; type: ADME, organism-based; settings: in vivo
Procedure, shortened: (§2)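 The formalin arm received 2% formalin subcutaneously into the dorsal hind paw, and total phase II licking and lifting was scored. The pruritus arm was dosed 120 min before histamine (8.15mM, intradermal, nape of neck), and scratch bouts were counted over 0-30 min. Unbound plasma concentration was determined at each dose.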

[5] = Clearance in pooled human liver microsomes at 1 uM in presence of NADPH by LC-MS/MS method; type: ADME, microsome; settings: read-out: CLH
[6] = Ratio of unbound plasma concentration in C57BL/6 mouse model of histamine-induced pruritus at 60 mg/kg, po to IC50 for mouse Nav1.7 by whole cell voltage clamp method; procedure, shortened: as §2
[7] = Unbound fraction in rat plasma at 5 uM by ultracentrifugation and LC-MS/MS method; type: ADME, cell-free
[8] = target: Histamine H3 receptor (Homo sapiens) (UniProt Q9Y5N1); test: Displacement of [3H]N-alpha-Me-histamine from human recombinant histamine H3 receptor expressed in CHO cells at 10 uM by radioligand displacement assay; type: cell-based
Sequence of Histamine H3 receptor (Homo sapiens) (Q9Y5N1 whole entry): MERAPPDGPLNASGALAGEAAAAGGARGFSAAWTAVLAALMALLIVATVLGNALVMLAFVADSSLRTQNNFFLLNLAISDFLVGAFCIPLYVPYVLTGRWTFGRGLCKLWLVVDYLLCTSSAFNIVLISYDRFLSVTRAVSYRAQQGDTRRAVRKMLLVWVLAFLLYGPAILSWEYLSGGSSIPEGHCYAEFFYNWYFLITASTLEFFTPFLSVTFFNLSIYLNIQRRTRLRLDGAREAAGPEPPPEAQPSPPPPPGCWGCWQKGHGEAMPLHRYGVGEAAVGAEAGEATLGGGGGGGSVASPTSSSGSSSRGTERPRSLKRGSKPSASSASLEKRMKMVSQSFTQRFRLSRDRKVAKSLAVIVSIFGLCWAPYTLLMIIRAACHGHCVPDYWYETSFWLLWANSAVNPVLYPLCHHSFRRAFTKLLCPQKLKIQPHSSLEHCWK

[9] = Ratio of unbound plasma concentration in Sprague-Dawley rat model of formalin-induced nociception behavior at 30 mg/kg, po to IC50 for rat Nav1.7 by whole cell voltage clamp method; procedure, shortened: as §1
[10] = Unbound fraction in mouse plasma at 5 uM by ultracentrifugation and LC-MS/MS method; type: ADME, cell-free
[11] = system: Plasma; test: Plasma concentration in Sprague-Dawley rat model of formalin-induced nociception behavior at 100 mg/kg, po; type: ADME, organism-based; settings: in vivo
Procedure, shortened: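 Sprague Dawley rats got 10, 30 or 100 mg/kg PO in 30% (w/v) hydroxypropyl β-cyclodextrin, pH 10.0 with KOH. Total phase II formalin-induced flinches were counted. Morphine sulfate 2 mg/kg SC served as control. Unbound plasma levels were measured and compared with the rat NaV1.7 IC50.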

[12] = system: Plasma; test: Plasma concentration in C57BL/6 mouse model of formalin-induced nociception behavior at 100 mg/kg, po; type: ADME, organism-based; settings: in vivo
Procedure, shortened: (§3)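 Male C57BL/6 mice got 30, 60 or 100 mg/kg PO in 30% (w/v) hydroxypropyl β-cyclodextrin in water, pH 10.0 with KOH. Formalin (2%) was injected subcutaneously into the dorsal hind paw, and total phase II paw licking and lifting were scored. Morphine sulfate 3 mg/kg SC served as control. Unbound plasma concentration was divided by the mouse NaV1.7 IC50.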

[13] = Protein binding in rat plasma at 5 uM by ultracentrifugation and LC-MS/MS method; type: ADME, cell-free; settings: read-out: PPB (converted)
[14] = system: Mus musculus; test: Analgesic activity in C57BL/6 mouse model of formalin-induced nociception behavior assessed as reduction in formalin-evoked paw lifting/licking at 30 mg/kg, po; type: functional; procedure, shortened: as §3
[15] = Ratio of unbound plasma concentration in Sprague-Dawley rat model of formalin-induced nociception behavior at 100 mg/kg, po to IC50 for rat Nav1.7 by whole cell voltage clamp method; procedure, shortened: as §1
[16] = target: Sodium channel protein type 9 subunit alpha (Homo sapiens, UniProt Q15858); test: Displacement of (P)-1-(30-chloro-2-fluoro-5,50-dimethoxy-[1,10biphenyl]-4-yl)-N-(isoxazol-3-yl)-2-oxo-1,2-dihydroquinoline-6-sulfonamide[50-methoxy-C3H3] from human NaV1.7 expressed in HEK293 cell membranes incubated for 1 hr by beta counting method
Procedure, shortened: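 Human NaV1.7 radioligand displacement using the tritiated 5'-methoxy-labelled dihydroquinoline sulfonamide ligand, which binds the VSDIV pocket.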

[17] = system: Plasma; test: Plasma concentration in C57BL/6 mouse model of histamine-induced pruritus at 100 mg/kg, po; type: ADME, organism-based; settings: in vivo
Procedure, shortened: (§4)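 Male C57BL/6 mice got 30, 60 or 100 mg/kg PO in 30% hydroxypropyl β-cyclodextrin, pH 10.0, 120 min before the test. Histamine (8.15mM) was given intradermally to the nape of the neck just before testing, and scratch bouts were counted over 0–30 min. Diphenhydramine 30 mg/kg PO in water, 90 min before, served as control. Unbound plasma concentrations were measured.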

[18] = target: Histamine H1 receptor (Homo sapiens) (UniProt P35367); test: Displacement of [3H]pyrilamine from human recombinant histamine H1 receptor expressed in HEK293 cells at 10 uM by radioligand displacement assay; type: cell-based
[19] = Tmax in rat at 10 mg/kg, po by LC-MS/MS method; type: ADME, organism-based; settings: in vivo
[20] = system: Plasma; test: Unbound plasma concentration in Sprague-Dawley rat model of formalin-induced nociception behavior at 100 mg/kg, po; type: ADME, organism-based; settings: in vivo; procedure, shortened: as §1
[21] = Ratio of unbound plasma concentration in C57BL/6 mouse model of formalin-induced nociception behavior at 100 mg/kg, po to IC50 for mouse Nav1.7 by whole cell voltage clamp method; procedure, shortened: as §3
[22] = system: Plasma; test: Plasma concentration in C57BL/6 mouse model of histamine-induced pruritus at 60 mg/kg, po; type: ADME, organism-based; settings: in vivo; procedure, shortened: as §4
[23] = Oral bioavailability in rat at 10 mg/kg by LC-MS/MS method; type: ADME, organism-based; settings: in vivo
[24] = system: Plasma; test: Unbound plasma concentration in C57BL/6 mouse model of histamine-induced pruritus at 60 mg/kg, po; type: ADME, organism-based; settings: in vivo; procedure, shortened: as §2
[25] = target: Sodium channel protein type 10 subunit alpha (Rattus norvegicus, UniProt Q62968); test: Inhibition of NaV1.8 in rat DRG neurons assessed as reduction in tetrodotoxin-resistant sodium channel currents at holding potential of -140 mV by manual patch clamp electrophysiology assay
Sequence of Sodium channel protein type 10 subunit alpha (Q62968 whole entry): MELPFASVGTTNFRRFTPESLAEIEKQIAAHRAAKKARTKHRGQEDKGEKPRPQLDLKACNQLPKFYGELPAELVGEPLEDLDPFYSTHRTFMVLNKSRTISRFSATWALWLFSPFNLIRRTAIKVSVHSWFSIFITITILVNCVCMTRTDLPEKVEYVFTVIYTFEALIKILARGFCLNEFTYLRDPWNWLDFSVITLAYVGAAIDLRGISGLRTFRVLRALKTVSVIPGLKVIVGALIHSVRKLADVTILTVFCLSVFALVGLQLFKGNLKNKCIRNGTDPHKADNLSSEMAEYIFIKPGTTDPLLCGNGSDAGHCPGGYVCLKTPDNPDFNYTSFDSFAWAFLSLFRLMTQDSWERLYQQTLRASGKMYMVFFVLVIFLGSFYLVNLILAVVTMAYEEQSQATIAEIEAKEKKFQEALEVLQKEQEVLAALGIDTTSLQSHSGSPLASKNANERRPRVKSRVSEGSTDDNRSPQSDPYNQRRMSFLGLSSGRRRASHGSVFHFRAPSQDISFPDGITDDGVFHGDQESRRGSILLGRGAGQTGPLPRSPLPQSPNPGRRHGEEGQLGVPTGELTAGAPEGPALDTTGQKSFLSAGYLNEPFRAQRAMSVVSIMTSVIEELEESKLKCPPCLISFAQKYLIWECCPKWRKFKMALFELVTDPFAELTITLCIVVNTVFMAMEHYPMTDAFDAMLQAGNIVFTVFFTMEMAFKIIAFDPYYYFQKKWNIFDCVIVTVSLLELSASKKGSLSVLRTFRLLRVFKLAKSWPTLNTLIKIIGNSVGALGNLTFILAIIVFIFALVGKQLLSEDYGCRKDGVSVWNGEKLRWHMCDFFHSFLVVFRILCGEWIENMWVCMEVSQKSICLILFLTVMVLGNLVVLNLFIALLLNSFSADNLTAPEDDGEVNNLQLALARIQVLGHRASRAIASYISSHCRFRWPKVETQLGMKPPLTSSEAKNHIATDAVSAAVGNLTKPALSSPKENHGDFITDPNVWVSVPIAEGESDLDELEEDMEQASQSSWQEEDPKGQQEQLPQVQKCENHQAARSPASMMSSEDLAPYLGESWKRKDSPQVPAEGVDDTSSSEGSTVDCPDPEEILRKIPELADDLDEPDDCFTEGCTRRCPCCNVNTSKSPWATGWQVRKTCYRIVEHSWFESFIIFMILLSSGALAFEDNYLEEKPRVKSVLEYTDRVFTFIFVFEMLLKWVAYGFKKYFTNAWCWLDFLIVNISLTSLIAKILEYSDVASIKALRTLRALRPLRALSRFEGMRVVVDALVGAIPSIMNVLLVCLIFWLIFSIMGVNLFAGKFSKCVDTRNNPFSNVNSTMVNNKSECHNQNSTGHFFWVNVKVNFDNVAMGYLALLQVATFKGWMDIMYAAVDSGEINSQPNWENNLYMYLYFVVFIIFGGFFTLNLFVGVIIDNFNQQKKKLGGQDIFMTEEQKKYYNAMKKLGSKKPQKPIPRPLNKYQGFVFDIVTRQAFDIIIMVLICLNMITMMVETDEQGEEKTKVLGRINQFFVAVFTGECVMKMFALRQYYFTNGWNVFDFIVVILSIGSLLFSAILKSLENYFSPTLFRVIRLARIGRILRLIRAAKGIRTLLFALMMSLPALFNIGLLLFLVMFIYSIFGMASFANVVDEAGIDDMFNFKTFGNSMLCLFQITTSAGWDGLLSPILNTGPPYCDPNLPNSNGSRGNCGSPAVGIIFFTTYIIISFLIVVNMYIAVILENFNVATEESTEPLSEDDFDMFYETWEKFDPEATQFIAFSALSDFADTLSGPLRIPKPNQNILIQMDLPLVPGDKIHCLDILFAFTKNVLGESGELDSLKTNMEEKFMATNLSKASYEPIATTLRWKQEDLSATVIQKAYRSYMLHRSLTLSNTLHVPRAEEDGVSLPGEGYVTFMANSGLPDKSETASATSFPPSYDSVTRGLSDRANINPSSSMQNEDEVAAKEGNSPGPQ

[26] = system: Plasma; test: Unbound plasma concentration in C57BL/6 mouse model of histamine-induced pruritus at 100 mg/kg, po; type: ADME, organism-based; settings: in vivo; procedure, shortened: as §2
[27] = target: Sodium channel protein type 9 subunit alpha (Rattus norvegicus, UniProt O08562); test: Inhibition of rat NaV1.7 by cell based whole cell voltage clamp method
Sequence of Sodium channel protein type 9 subunit alpha (Rattus norvegicus, UniProt O08562) (O08562 whole entry): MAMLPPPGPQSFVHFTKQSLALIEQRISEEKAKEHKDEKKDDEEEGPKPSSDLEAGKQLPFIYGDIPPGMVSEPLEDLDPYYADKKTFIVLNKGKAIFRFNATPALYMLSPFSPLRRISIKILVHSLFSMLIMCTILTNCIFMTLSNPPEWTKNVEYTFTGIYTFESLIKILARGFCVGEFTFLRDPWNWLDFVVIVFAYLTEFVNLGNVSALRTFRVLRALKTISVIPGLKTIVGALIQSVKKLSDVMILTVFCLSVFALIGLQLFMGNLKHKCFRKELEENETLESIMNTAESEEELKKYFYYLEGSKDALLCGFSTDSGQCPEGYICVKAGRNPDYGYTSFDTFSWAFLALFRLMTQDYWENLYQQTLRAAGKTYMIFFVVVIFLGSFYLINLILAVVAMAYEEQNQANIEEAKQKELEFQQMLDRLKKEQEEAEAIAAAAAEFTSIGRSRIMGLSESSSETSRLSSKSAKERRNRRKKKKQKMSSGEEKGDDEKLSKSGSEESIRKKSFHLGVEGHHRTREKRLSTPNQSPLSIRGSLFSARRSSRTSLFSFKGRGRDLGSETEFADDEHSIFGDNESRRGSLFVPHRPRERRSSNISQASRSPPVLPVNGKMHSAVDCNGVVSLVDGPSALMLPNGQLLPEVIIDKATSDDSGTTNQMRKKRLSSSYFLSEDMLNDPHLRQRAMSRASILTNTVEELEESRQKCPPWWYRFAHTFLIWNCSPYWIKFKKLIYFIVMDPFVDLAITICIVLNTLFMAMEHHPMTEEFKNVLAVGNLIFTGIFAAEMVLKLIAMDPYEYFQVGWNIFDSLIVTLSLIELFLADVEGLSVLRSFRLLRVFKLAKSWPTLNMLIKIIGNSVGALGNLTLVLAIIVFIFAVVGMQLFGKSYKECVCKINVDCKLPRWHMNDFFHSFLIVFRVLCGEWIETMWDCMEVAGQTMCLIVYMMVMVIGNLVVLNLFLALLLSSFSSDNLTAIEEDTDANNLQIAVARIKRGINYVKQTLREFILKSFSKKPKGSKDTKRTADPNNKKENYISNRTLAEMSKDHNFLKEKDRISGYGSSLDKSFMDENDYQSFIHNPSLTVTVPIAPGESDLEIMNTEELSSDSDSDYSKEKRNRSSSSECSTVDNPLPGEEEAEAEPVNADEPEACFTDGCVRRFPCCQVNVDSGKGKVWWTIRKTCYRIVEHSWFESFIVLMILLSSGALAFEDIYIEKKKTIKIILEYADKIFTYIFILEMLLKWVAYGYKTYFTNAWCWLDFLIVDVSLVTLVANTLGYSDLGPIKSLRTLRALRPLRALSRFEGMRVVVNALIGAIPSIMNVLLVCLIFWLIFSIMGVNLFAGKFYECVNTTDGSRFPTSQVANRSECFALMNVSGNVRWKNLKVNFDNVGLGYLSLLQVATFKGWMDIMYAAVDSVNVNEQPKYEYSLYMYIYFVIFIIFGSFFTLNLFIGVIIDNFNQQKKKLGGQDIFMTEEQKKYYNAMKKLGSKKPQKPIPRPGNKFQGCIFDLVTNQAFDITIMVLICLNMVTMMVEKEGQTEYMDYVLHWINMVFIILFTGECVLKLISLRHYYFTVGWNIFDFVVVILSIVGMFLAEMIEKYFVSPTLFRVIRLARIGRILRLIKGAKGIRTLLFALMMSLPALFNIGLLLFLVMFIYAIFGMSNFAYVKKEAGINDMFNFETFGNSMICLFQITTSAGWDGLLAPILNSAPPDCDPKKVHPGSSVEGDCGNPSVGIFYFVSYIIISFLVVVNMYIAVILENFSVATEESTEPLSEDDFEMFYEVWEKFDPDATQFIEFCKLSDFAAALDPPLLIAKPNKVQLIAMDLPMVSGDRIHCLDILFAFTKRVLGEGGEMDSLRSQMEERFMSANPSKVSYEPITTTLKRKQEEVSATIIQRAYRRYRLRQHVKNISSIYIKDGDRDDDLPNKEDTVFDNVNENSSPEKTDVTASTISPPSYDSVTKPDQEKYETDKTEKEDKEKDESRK
Procedure, shortened: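 PatchXpress electrophysiology was run with a protocol giving about 20% channel inactivation. At least four concentrations at half-log spacing were applied one at a time, with washout, current recovery and holding voltage reset between each. Data were pooled from at least 10 cells, with 2–3 points per concentration, and fitted with a 4-parameter Hill curve to give one IC50.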

[28] = system: Mus musculus; test: Anti-pruritic activity in C57BL/6 mouse model of histamine-induced pruritus assessed as reduction in histamine-induced scratching at 100 mg/kg, po dosed 120 mins before test; type: functional; procedure, shortened: as §4
[29] = system: Plasma; test: Unbound plasma concentration in C57BL/6 mouse model of formalin-induced nociception behavior at 30 mg/kg, po; type: ADME, organism-based; settings: in vivo; procedure, shortened: as §2

Q: Which Ratio [1] does the source give for `N#Cc1cc(C(F)(F)F)ccc1N1CCOc2cc(S(=O)(=O)Nc3nccs3)c(F)cc21` here?
A: 0.5

Q: What about the inhibition [2] of the same compound?
A: inactive

Q: What about the clearance [3] of the same compound?
A: 10 mL/min/kg

Q: And the “Cp(f)” value [4]?
A: 0.92 µM

Q: And the microsomal CLint at 1 µM [5]?
A: < 14 µL/min/mg

Q: And the Ratio [6]?
A: 10

Q: What about the fraction unbound at 5 µM [7] of the same compound?
A: 0.015

Q: What about the inhibition [8] of the same compound?
A: inactive

Q: And the Ratio [9]?
A: 1.3

Q: What about the fraction unbound at 5 µM [10] of the same compound?
A: 0.006

Q: What about the concentration [11] of the same compound?
A: 11 µM

Q: What about the concentration [12] of the same compound?
A: 150 µM

Q: And the fraction unbound at 5 µM [13]?
A: 0.015

Q: What about the MPE [14] of the same compound?
A: 5%

Q: And the Ratio [15]?
A: 3.6

Q: What about the IC50 [16] of the same compound?
A: 37 nM

Q: What about the concentration [17] of the same compound?
A: 113 µM

Q: What about the inhibition [18] of the same compound?
A: inactive

Q: And the Tmax [19]?
A: 6.7 h

Q: What about the “Cp(f)” value [20] of the same compound?
A: 0.18 µM

Q: And the Ratio [21]?
A: 16

Q: And the concentration [22]?
A: 109 µM

Q: And the bioavailability [23]?
A: 57%

Q: What about the “Cp(f)” value [24] of the same compound?
A: 0.66 µM

Q: What about the IC50 [25] of the same compound?
A: > 30000 nM

Q: What about the “Cp(f)” value [26] of the same compound?
A: 0.68 µM

Q: And the IC50 [27]?
A: 67 nM

Q: What about the MPE [28] of the same compound?
A: 80%

Q: What about the “Cp(f)” value [29] of the same compound?
A: 0.3 µM

Reference: ChEMBL document CHEMBL4052683, “The discovery of benzoxazine sulfonamide inhibitors of NaV1.7: Tools that bridge efficacy and target engagement” (Bioorg Med Chem Lett, 2017)
